Publication PMC12423902 (ACS Omega, 2025)
Like-named read-outs stand apart in the source and are kept apart here. One block for each compound: values may come before it.

Assays:
MCF-7 = assay: cell viability assay; format: cell-based; details: Homo sapiens, MCF7, 24 h, read-out: IC50, cell viability
Procedure, shortened: (§1)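 Cells were grown in DMEM with 10% FBS at 37 °C and 5% CO2. They were seeded at 1 × 10^6 cells/mL and allowed to attach overnight before treatment. Medium was then replaced with drug-free medium containing CCK-8 reagent, incubated 1 h at 37 °C, and read at 450 nm. Six replicates were run on three separate occasions.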

[1] = biological target: FASN KR domain (β-ketoacyl reduction) (Gallus gallus, UniProt P12276); assay: β-ketoacyl reduction partial reaction of FASN; format: biochemical, chicken; details: 10.0 μM phloretin
Procedure, shortened: (§2)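 Chicken liver FASN was purified by two-step ammonium sulfate precipitation, DEAE-cellulose and Blue-Sepharose chromatography, and stored at −70 °C. Partial reactions (β-ketoacyl reduction, enoyl reduction, AcAc-CoA reduction) were run at 37 °C after 10 min equilibration. The test compound was at 10.0 μM, with DMSO below 0.5% (v/v). Initial velocity came from the NADPH decrease at 340 nm. Relative activity was Ai/A0 × 100%, given as mean ± SD of three independent experiments.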

FASN [2] = biological target: T1, FASN (Gallus gallus, UniProt P12276); assay: time-dependent; format: biochemical, chicken
Procedure, shortened: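 FASN was incubated at 25 °C with various test compound concentrations. Aliquots taken at set intervals were assayed for residual overall activity. kobs came from ln(At/A0) = −kobs·t. For substrate protection, Ac-CoA, Mal-CoA or NADPH (10 μM each) was present during inactivation, compared with no substrate. In a separate series, FASN (0.60 μM) was preincubated with 6.6 μM test compound plus rising Ac-CoA, and 1/kobs was plotted against Ac-CoA.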

[3] = test system: FASN expression in MDA-MB-231 and MCF-7 cells; assay: Western blot analysis of FASN expression in breast cancer cells; format: cell-based, human; details: 60–90 μM, 24 h, both cell lines
Procedure, shortened: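 Cells in DMEM/10% FBS were treated 24 h with test compound, washed with PBS, lysed in RIPA and sonicated. Protein was measured by BCA, and 20 μg per lane was run on 8% SDS-PAGE and transferred to PVDF. Membranes were blocked in 5% milk, probed overnight at 4 °C with rabbit monoclonal anti-FASN and anti-β-actin, then an HRP anti-rabbit secondary. Detection was by ECL, with densitometry normalized to β-actin; mean ± SD, n = 3.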

MDA-MB-231 = assay: cell viability assay; format: cell-based; details: Homo sapiens, MDA-MB-231, 24 h, read-out: IC50, cell viability
Procedure, shortened: as §1

FASN KR domain = FASN KR domain (Gallus gallus, UniProt P12276); assay: time-dependent inhibition of the KR domain; format: biochemical, chicken
FASN [4] = biological target: T1, FASN; assay: FASN overall reaction inhibition; format: biochemical, chicken
Procedure, shortened: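 Overall reaction of purified chicken liver FASN at 37 °C, read as initial rate of NADPH absorbance loss at 340 nm. The test compound was added before the last substrate, which started the reaction; DMSO was below 0.5% (v/v). Relative activity was Ai/A0 × 100%. IC50 came from a plot of relative activity versus concentration. Single-point data at 10.0 μM are mean ± SD, n = 3 independent experiments.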

FASN [5] = biological target: T1, FASN; assay: enzyme kinetics study; format: biochemical, chicken; details: for Ki: Inhibition constant K is
Procedure, shortened: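 Purified chicken FASN, overall reaction at 340 nm (NADPH). One substrate was varied with the others fixed. Ac-CoA varied with Mal-CoA 10 μM and NADPH 35 μM, test compound 0–5.86 μM. Mal-CoA varied with Ac-CoA 3 μM and NADPH 35 μM, test compound 0–6.88 μM. NADPH varied with Ac-CoA 3 μM and Mal-CoA 10 μM, test compound 0–9.12 μM. Lineweaver–Burk plots; Kis/Kii from secondary plots; points are means of 2–5 experiments.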

[6] = biological target: intracellular FASN in breast cancer cells (MDA-MB-231, MCF-7) (Homo sapiens, UniProt P49327); assay: intracellular FASN activity assay; format: cell-based
Procedure, shortened: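 After 24 h exposure, cells were trypsinized, washed three times and resuspended in cold PBS. They were sonicated at 4 °C and spun at 12,000 g for 15 min at 4 °C. Supernatant was assayed in 25 mM K-phosphate (pH 7.0) with 0.25 mM EDTA, 0.25 mM DTT, 30 μM Ac-CoA and 350 μM NADPH. Background A340 was read for 60 s, then Mal-CoA was added and FAS-dependent NADPH oxidation read for 60 s more. Mean ± SD, n = 3; ANOVA with Tukey.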

[7] = biological target: FASN ER domain (enoyl reduction) (Gallus gallus, UniProt P12276); assay: enoyl reduction partial reaction of FASN; format: biochemical, chicken; details: 10.0 μM phloretin
Procedure, shortened: as §2

[8] = ref number not given, cited from earlier work
[9] = biological target: FASN (MAT, KR, DH, ER domains and ACP; AcAc-CoA reaction) (Gallus gallus, UniProt P12276); assay: AcAc-CoA reduction reaction of FASN; format: biochemical, chicken; details: 10.0 μM phloretin
Procedure, shortened: as §2

[10] = test system: intracellular TG content in breast cancer cells (MDA-MB-231, MCF-7); assay: triglyceride; format: cell-based, human; details: 24 h, p < 0.001
FASN [11] = biological target: T1, FASN; details: read-out: IC50, FASN inhibition; literature value; ref number not given; cited from earlier work

T1 sequence (P12276 2-2512 limits assumed): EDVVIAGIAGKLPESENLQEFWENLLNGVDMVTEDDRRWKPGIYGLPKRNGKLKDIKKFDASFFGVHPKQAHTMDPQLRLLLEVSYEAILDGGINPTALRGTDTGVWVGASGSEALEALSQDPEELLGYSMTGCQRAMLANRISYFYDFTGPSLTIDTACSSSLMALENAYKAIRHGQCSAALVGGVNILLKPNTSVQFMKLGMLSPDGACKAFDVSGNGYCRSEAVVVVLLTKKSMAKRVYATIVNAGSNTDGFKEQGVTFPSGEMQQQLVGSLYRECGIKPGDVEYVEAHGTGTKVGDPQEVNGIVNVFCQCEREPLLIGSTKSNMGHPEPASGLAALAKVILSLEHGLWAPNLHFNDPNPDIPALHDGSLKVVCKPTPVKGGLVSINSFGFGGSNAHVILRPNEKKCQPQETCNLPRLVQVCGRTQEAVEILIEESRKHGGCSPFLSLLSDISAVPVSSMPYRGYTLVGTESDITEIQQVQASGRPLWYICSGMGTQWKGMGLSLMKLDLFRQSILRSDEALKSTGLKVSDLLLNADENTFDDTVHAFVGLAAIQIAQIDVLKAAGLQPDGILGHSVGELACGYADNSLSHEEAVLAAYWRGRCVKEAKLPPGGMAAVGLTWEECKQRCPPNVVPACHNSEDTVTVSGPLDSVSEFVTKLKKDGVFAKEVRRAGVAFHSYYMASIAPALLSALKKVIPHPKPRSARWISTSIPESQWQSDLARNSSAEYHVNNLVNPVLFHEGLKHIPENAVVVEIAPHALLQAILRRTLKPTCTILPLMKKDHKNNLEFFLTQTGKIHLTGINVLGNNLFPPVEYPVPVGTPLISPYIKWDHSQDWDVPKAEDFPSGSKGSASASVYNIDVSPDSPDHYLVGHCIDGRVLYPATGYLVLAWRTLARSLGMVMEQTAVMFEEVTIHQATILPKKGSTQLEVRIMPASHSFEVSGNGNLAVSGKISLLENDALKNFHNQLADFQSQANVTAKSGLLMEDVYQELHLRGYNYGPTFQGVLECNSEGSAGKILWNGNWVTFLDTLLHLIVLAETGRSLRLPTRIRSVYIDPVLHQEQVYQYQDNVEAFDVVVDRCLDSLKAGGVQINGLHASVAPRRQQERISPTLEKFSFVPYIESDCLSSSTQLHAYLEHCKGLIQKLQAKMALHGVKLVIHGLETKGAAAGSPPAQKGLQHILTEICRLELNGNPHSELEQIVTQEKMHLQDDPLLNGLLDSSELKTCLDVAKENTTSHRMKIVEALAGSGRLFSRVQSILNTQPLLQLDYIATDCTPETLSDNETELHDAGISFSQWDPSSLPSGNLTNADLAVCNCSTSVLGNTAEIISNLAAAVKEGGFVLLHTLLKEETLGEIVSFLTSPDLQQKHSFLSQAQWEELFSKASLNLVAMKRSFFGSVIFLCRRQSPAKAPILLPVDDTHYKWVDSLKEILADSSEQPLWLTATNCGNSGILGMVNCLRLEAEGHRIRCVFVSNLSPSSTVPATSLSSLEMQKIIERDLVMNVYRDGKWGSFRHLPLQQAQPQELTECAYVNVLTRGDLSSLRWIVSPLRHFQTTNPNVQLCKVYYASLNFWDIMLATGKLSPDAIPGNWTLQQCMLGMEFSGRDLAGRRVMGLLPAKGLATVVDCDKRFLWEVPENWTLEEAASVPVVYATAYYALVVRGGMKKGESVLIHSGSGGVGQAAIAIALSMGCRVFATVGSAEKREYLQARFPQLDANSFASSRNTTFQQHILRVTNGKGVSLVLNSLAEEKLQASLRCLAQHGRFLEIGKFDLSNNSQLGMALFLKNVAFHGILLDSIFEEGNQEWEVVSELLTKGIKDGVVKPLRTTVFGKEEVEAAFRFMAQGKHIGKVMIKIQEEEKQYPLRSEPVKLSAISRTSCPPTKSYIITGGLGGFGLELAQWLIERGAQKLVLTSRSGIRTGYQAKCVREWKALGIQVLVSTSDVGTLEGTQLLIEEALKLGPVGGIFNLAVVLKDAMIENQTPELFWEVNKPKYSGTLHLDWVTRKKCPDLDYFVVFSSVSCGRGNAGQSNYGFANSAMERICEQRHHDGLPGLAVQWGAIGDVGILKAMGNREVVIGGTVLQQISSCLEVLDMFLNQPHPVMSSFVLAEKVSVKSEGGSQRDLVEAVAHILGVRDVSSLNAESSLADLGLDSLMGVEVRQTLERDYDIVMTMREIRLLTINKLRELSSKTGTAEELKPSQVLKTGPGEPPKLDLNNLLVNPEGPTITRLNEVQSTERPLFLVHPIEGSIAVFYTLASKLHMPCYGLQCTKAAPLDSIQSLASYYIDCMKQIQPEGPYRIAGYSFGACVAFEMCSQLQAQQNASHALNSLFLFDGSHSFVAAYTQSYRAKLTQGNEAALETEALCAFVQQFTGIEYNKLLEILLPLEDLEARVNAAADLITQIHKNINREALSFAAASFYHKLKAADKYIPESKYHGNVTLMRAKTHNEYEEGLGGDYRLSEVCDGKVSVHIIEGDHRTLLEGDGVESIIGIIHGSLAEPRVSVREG
intracellular FASN in breast cancer cells (MDA-MB-231, MCF-7), sequence (P49327 whole entry): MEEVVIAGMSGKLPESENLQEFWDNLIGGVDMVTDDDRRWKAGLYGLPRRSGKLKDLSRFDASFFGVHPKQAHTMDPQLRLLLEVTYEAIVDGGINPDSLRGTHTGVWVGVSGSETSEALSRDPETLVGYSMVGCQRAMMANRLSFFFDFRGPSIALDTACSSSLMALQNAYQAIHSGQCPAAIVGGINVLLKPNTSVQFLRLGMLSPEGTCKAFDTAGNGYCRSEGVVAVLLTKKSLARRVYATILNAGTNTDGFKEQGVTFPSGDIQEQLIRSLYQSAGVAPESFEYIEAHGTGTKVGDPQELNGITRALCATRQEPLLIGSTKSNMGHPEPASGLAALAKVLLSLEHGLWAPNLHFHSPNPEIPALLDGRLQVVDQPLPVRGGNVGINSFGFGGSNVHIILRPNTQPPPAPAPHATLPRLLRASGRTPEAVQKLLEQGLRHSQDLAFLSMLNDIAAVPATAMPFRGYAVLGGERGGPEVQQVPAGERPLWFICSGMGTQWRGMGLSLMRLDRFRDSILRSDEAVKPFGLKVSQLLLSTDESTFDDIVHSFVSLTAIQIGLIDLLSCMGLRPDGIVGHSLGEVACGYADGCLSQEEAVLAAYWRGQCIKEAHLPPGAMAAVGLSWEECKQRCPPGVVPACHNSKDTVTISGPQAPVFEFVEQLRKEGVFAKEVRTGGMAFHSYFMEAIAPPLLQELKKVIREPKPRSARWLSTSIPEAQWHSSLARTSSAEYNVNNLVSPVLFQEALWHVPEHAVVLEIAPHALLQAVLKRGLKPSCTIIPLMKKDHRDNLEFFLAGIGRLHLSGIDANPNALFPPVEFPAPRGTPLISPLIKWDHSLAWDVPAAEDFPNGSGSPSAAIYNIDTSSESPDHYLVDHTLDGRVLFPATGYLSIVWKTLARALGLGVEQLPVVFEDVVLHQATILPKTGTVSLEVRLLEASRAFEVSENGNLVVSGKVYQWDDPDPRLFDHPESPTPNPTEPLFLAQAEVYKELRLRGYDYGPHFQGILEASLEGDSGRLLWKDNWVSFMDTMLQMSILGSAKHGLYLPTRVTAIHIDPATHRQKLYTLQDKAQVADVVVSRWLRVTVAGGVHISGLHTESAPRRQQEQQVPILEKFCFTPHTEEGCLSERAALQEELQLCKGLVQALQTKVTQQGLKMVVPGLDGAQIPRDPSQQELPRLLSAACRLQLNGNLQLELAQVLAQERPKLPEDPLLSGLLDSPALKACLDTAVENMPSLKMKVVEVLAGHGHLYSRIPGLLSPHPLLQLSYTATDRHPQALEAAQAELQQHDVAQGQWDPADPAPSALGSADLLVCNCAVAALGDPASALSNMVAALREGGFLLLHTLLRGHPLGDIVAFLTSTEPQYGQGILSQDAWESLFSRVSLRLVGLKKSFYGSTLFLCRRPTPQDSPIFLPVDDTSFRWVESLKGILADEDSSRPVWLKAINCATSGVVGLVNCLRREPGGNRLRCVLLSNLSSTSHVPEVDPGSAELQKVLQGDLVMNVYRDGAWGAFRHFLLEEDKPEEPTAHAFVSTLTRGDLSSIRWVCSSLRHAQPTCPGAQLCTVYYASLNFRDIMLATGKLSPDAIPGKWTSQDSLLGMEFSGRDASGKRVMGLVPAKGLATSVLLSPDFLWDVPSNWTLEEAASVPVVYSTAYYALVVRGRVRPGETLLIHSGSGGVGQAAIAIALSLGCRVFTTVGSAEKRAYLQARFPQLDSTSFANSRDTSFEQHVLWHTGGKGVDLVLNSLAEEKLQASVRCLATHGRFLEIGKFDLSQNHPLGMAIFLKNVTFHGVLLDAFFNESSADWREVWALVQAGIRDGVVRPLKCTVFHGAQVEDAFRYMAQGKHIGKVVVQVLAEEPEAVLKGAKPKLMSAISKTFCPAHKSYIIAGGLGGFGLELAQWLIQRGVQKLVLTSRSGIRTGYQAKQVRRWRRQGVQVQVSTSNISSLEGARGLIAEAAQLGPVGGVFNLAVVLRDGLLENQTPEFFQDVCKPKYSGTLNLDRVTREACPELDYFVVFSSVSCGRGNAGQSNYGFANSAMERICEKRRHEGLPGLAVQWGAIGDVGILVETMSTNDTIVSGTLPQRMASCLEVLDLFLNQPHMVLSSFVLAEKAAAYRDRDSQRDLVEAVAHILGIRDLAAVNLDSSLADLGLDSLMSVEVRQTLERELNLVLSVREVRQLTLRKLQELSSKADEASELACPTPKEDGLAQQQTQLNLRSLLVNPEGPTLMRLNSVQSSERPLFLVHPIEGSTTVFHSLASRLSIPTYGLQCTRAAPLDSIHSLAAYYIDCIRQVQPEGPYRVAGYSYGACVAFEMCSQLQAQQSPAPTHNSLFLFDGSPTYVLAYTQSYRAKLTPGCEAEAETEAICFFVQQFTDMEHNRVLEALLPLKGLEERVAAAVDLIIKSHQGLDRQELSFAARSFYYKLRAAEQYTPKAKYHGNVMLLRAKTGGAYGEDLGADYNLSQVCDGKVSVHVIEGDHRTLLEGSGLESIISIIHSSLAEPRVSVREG
FASN KR domain, sequence (P12276 2-2512 limits assumed): as the sequence (P12276 2-2512 limits assumed) above
FASN KR domain (β-ketoacyl reduction), sequence (P12276 2-2512 limits assumed): as above
FASN (MAT, KR, DH, ER domains and ACP; AcAc-CoA reaction), sequence (P12276 2-2512 limits assumed): as above

IC50 (MCF-7): 101 µM
β-ketoacyl reduction activity suppressed [1]: 3.5%
decrease of k obs by preincubation with Mal-CoA or NADPH (FASN [2]; Mal-CoA (10 μM) or NADPH (10 μM) vs no substrate): 5–10%
k obs, FASN inactivation without any substrate (FASN [2]; control, same conditions without substrate): 0.070 min^–1
k obs, overall reaction activity of FASN (FASN [2]; phloretin 2 mg/mL, incubated at 25 °C): 0.0264 min^–1
k obs, FASN inactivation with Ac-CoA (FASN [2]; with Ac-CoA (10 μM)): 0.025 min^–1
k obs, FASN inactivation with Mal-CoA (FASN [2]; with Mal-CoA (10 μM)): 0.067 min^–1
k obs, FASN inactivation with NADPH (FASN [2]; with NADPH (10 μM)): 0.064 min^–1
IC50 (MDA-MB-231): 81.4 µM
IC50 (FASN [4]): 4.9 ± 0.66 µM
inhibition at 10 µM (FASN [4]; read-out: inhibition of overall FASN activity): 81%
Ki (FASN [5]; substrate Ac-CoA): 3.46 µM
Ki (FASN [5]; substrate Mal-CoA): 5.69 µM
Inhibitory manner (FASN [5]; substrate Ac-CoA varied, Mal-CoA 10 μM, NADPH 35 μM): Competitive
Inhibitory manner (FASN [5]; substrate Mal-CoA varied, Ac-CoA 3 μM, NADPH 35 μM): Mixed competitive and noncompetitive
Inhibition constant K ii (FASN [5]; substrate Mal-CoA, enzyme–substrate complex): 9.41 µM
Inhibition constant K ii (FASN [5]; substrate NADPH): 1.80 µM
Inhibitory manner (FASN [5]; substrate NADPH varied, Ac-CoA 3 μM, Mal-CoA 10 μM): Uncompetitive
lowest concentration with significant inhibition of intracellular FASN activity ([6]; p < 0.01, 24 h, breast cancer cells): 30 µM
inhibition at 90 µM ([6]; read-out: maximal inhibition of intracellular FASN enzymatic activity): > 50%
enoyl reduction activity suppressed [7]: 4.8%
AcAc-CoA reaction activity remained [9]: 91.2%
Compound: O=C(CCc1ccc(O)cc1)c1c(O)cc(O)cc1O [phloretin, β-(4-hydroxyphenyl)-2,4,6-trihydroxypropiophenone]
FASN protein content [3]: significantly decreased
time-dependent inhibition of KR domain (FASN KR domain): no time-dependent inhibition was observed
time of Cmax postdose ([8]; Sprague–Dawley rats, single 100 mg/kg dose): 15 min
Cmax ([8]; oral doses of 200 and 300 mg/kg): < 10 µM
oral bioavailability ([8]; rats, oral and intravenous routes): 8.676%
cellular TG levels [10]: marked concentration-dependent reduction

Compound: C/C=C/C/C=C/CCC(=O)[C@H]1O[C@H]1C(N)=O [cerulenin]
IC50 (FASN [11]): 89 µM

IC50 (FASN [4]; read-out: IC50, FASN overall reaction activity, chicken liver FASN, 37 °C): 50.5 ± 0.75 µM
Compound: O=C(O[C@@H]1Cc2c(O)cc(O)cc2O[C@@H]1c1cc(O)c(O)c(O)c1)c1cc(O)c(O)c(O)c1 [EGCG, epigallocatechin gallate, reference compound]
IC50 (FASN [11]): 52 µM
